The results in this text go back to ChEMBL document CHEMBL4402581, “Monohydrazone Based G-Quadruplex Selective Ligands Induce DNA Damage and Genome Instability in Human Cancer Cells” (J Med Chem, 2020).

The source made the active and inactive calls. The rule behind the calls is not given here. Where only a bound is given, the exact number is not on record here.

For experiment [1], the system named is Quadruplex DNA. As to the kind of experiment: Effect on c-Kit1 G4 quadruplex DNA architecture at 10 mol.equiv by circular dichroism spectral analysis. The class given is nucleic-acid assay. The method in brief:
(§1)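 CD spectra of 15 μM G4s or 30 μM hairpin in 20 mM K phosphate pH 7.0 with 5 mM KCl, after annealing. Recorded at 20 °C over 230–360 nm, three scans averaged, buffer baseline subtracted. Ligand was added at 10 mol equiv to the folded DNA from a 10 mM DMSO stock.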
(Circular dichroism is the unequal absorption of left and right circularly polarised light.)

A short description of experiment [2]: Displacement of Thiazole orange from hairpin duplex DNA incubated for 3 mins by spectrofluorimetry. The method in brief:
(§2)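 Pre-folded DNA (0.25 μM) in K phosphate/KCl buffer was mixed with thiazole orange: 0.50 μM for G4s, 0.75 μM for duplex. Ligand was added stepwise from 0.5 to 10 equiv, with 3 min equilibration at 20 °C after each addition. Excitation 495 nm; emission read at 543 nm. Displacement % = 100 − (F/F0 × 100). DC50 is the concentration giving 50% displacement.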

Experiment [3] addresses Quadruplex DNA. The experiment in a line: Displacement of Thiazole orange from parallel Tel23 G4 quadruplex DNA incubated for 3 mins by spectrofluorimetry. The class given is nucleic-acid assay. The method in brief: as §2
Experiment [4] addresses Quadruplex DNA. The experiment in a line: Displacement of Thiazole orange from c-Kit2 G4 quadruplex DNA incubated for 3 mins by spectrofluorimetry. The class given is nucleic-acid assay. The method, boiled down: as §2
In experiment [5] the test system is U2OS. The experiment in a line: Cytotoxicity against human U2OS cells assessed as reduction in cell viability incubated for 1 hr followed by 48 hrs of recovery in drug free medium by MTT assay. The class given is functional, cell-based. The method, boiled down: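 Cells grown in DMEM with 10% FBS and 1% glutamine at 37 °C, 5% CO2, and seeded 25 × 10^4 per well. Treatment began 24 h after seeding and lasted 1 or 24 h, followed by 48 h in drug-free medium. MTT was added for 1 h at 37 °C, then DMSO solubilization and absorbance at 595 nm. IC50 came from linear regression; two independent experiments, each in triplicate.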
Background: Tetrazolium assays rely on reduction of a dye to a coloured formazan, in cell work by metabolically active cells.

For experiment [6], the system named is Quadruplex DNA. As to the kind of experiment: Stabilization of G4 quadruplex DNA in human U2OS cells assessed as colocalization of TRF2/[…] foci at 2 uM incubated for 24 hrs by immunofluorescence microscopy (reference value: 18.4 +/- 2.81%). The class given is cell-based.
The test system of experiment [7] is U2OS. As to the kind of experiment: Induction of DNA damage in human U2OS cells assessed as increase in gammaH2AX phosphorylation at S139 at 10 uM incubated for 4 hrs by immunofluorescence microscopy. The class given is functional, cell-based. The method, boiled down:
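U2OS cells were treated with 10 μM for 4 h, pre-extracted 3 min with CSK buffer containing 0.5% Triton X-100, and fixed in 2% paraformaldehyde. Co-stained 1 h for 53BP1 and γH2AX, with DAPI counterstain. Foci were counted per nucleus and normalized to the untreated mean, across three biological replicates.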

Experiment [8] relates to Quadruplex DNA. The experiment in a line: Effect on c-Myc G4 quadruplex DNA architecture at 10 mol.equiv by circular dichroism spectral analysis. The class given is nucleic-acid assay. The method in brief:
as §1

Experiment [9] in a line: Stabilization of hairpin-duplex DNA assessed as change in melting temperature at 10 mol.equiv by circular dichroism melting assay. The method, boiled down:
(§3)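 CD melting from 20 to 100 °C at 1 °C/min, monitored at 264 nm (c-Kit1, c-Kit2, c-Myc, Tel23-p), 287 nm (Tel23-h) or 280 nm (hairpin). Ligand was at 10 mol equiv with folded DNA (15 μM G4, 30 μM hairpin). ΔTm is Tm with ligand minus Tm without, from curve fits, averaged over triplicates.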

The subject of experiment [10] is Quadruplex DNA. The experiment in a line: Displacement of Thiazole orange from c-Kit2 G4 quadruplex DNA incubated for 3 mins by spectrofluorimetry relative to control. The class given is nucleic-acid assay. The method, boiled down: as §2
Experiment [11] concerns Quadruplex DNA. The experiment in a line: Stabilization of human Tel23 G4 quadruplex DNA assessed as change in melting temperature at 10 mol.equiv by circular dichroism melting assay. The class given is nucleic-acid assay. The method, boiled down: as §3
Experiment [12] relates to Quadruplex DNA. As to the kind of experiment: Effect on parallel Tel23 G4 quadruplex DNA architecture at 10 mol.equiv by circular dichroism spectral analysis. The class given is nucleic-acid assay. The method in brief: as §1
The subject of experiment [13] is Quadruplex DNA. The experiment in a line: Stabilization of c-Kit2 G4 quadruplex DNA assessed as change in melting temperature at 10 mol.equiv by circular dichroism melting assay. The class given is nucleic-acid assay. The method in brief: as §3

Usually IC50 stands for the point on the concentration scale where inhibition reaches its midpoint. One may read the inhibition as the share of the control response that was lost under treatment. Usually ΔTm stands for the shift of the melting midpoint relative to a reference. Regarding `CC(C)(C)c1cc(/C=N/NC(=N)N)c(O)c(/C=C2/C(=O)Nc3c2ccc2ccccc32)c1.Cl`, the outcome in the experiment with Quadruplex DNA [1], in the experiment with Quadruplex DNA [8] and in the experiment with Quadruplex DNA [12] was inactive. The DC50 in [2] turned out to be 8.57 µM; at Quadruplex DNA [3], 480 nM; at Quadruplex DNA [4], 7.8 µM. Besides, in the experiment with U2OS [5], the IC50 stood at 12.5 µM. In the experiment with Quadruplex DNA [6], the Activity stood at 16.4%. Moreover, the result (with U2OS [7]; in experiment [9]; in the experiment on Quadruplex DNA [13]) was Active. In the experiment with Quadruplex DNA [10], the inhibition stood at 100%. Further, the ΔTm in the experiment on Quadruplex DNA [11] was under 2 °C.
